Reference: ChEMBL document CHEMBL3085664, “Structure-activity relationship of imidazopyridinium analogues as antagonists of neuropeptide s receptor” (J Med Chem, 2013)

Key:
[1] = Metabolic stability in mouse liver microsomes assessed as compound remaining after 60 mins in absence NADPH; assay type: ADME, Microsome; details: read-out: Stability
In short: (§1)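 Compound was incubated with mouse liver microsomes, and percent parent remaining was determined at 15, 30 and 60 min. Values are means from a single experiment run in duplicate.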

[2] = Metabolic stability in mouse liver microsomes assessed as compound remaining after 30 mins in absence NADPH; assay type: ADME, Microsome; details: read-out: Stability; in short: as §1
[3] = Metabolic stability in mouse liver microsomes assessed as compound remaining after 15 mins in absence NADPH; assay type: ADME, Microsome; details: read-out: Stability; in short: as §1
[4] = Metabolic stability in mouse liver microsomes assessed as compound remaining after 60 mins in presence NADPH; assay type: ADME, Microsome; details: read-out: Stability; in short: as §1
[5] = Metabolic stability in mouse liver microsomes assessed as compound remaining after 30 mins in presence NADPH; assay type: ADME, Microsome; details: read-out: Stability; in short: as §1
[6] = Metabolic stability in mouse liver microsomes assessed as compound remaining after 15 mins in presence NADPH; assay type: ADME, Microsome; details: read-out: Stability; in short: as §1
[7] = molecular target: T1, Neuropeptide S receptor (Homo sapiens, UniProt Q6W5P4); assay: Displacement of [125I]Tyr10-NPS from human neuropeptide S receptor expressed in CHO cells after 1.5 hrs by liquid scintillation counting; assay type: cell-based
T1 sequence (Q6W5P4 whole entry): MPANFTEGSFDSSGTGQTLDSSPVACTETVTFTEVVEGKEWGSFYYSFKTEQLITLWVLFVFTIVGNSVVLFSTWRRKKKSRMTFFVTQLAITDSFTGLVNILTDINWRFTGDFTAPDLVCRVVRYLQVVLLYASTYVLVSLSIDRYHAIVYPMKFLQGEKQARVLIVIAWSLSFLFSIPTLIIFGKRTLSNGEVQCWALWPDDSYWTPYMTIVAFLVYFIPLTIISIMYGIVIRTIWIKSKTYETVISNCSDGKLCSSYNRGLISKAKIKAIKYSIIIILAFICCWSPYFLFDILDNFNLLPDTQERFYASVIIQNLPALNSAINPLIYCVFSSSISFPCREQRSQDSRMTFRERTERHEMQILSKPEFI
In short: (§2)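 Whole CHO cells stably expressing human NPSR at 90–95% confluency in 24-well plates. Cells were incubated with 0.15 nM [125I]Y10-NPS plus increasing compound or unlabeled NPS in DMEM/0.1% BSA, 20°C, 1.5 hr. Nonspecific binding was defined with 1 µM unlabeled human NPS. Cells were washed, lysed in 1 N NaOH and counted by liquid scintillation. IC50 from one experiment in duplicate.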

[8] = molecular target: T1, Neuropeptide S receptor; assay: Antagonist activity at neuropeptide S receptor (unknown origin) expressed in CHO cells assessed as inhibition of NPS-induced ERK activation after 20 mins by HTRF assay; assay type: cell-based
[9] = molecular target: T1, Neuropeptide S receptor; assay: Antagonist activity at neuropeptide S receptor (unknown origin) expressed in CHO cells assessed as inhibition of NPS-induced calcium mobilization after 10 mins by fluorescence assay; assay type: functional, cell-based; details: read-out: IC50
In short: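 CHO-NPSR cells, 2000/well in 1536-well plates, incubated overnight, then loaded with no-wash calcium dye for 1 h at 37°C. Compound in DMSO was added for 10 min. Baseline fluorescence was recorded 6 s at 1 Hz, then EC80 NPS in stimulation buffer was added and recording continued 4 min at 1 Hz on a kinetic reader. IC50 is the mean with SD of two independent experiments in duplicate.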

[10] = molecular target: T1, Neuropeptide S receptor; assay: Antagonist activity at neuropeptide S receptor (unknown origin) expressed in CHO cells assessed as cAMP level after 30 mins by […] assay; assay type: functional, cell-based; details: read-out: IC50
In short: (§3)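 CHO cells stably expressing NPSR, 1800 cells/well in 1536-well format, seeded overnight at 37°C in medium without Geneticin. Stimulation buffer (PBS, 0.1% BSA, 0.05% Tween-20, 500µM Ro 20-1724, EC80 NPS) was added for 30 min at 37°C. cAMP was read by HTRF (d2-cAMP/cryptate anti-cAMP in lysis buffer, 30 min). IC50 is the mean with SD of two independent experiments, each run in duplicate.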

[11] = Drug level in mouse brain after 15 mins; assay type: ADME, tissue-based; details: read-out: Drug uptake
[12] = Drug level in mouse brain after 2 hrs; assay type: ADME, tissue-based; details: read-out: Drug uptake
[13] = test system: Mus musculus; assay: Inhibition of NPS-induced hyperlocomotion in mouse at 50 mg/kg, ip after 90 mins; assay type: functional; details: 1.5 h, route intraperitoneal
[14] = molecular target: T1, Neuropeptide S receptor; assay: Displacement of [125I]Tyr10-NPS from neuropeptide S receptor (unknown origin); in short: as §2
[15] = molecular target: T1, Neuropeptide S receptor; assay: Antagonist activity at neuropeptide S receptor (unknown origin) assessed as cAMP level by cell based assay; assay type: functional; in short: as §3
[16] = molecular target: T1, Neuropeptide S receptor; assay: Antagonist activity at neuropeptide S receptor (unknown origin) assessed as intracellular calcium level by cell based assay; assay type: functional
In short: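 CHO cells stably expressing NPSR were seeded at 2000 cells/well and incubated overnight at 37 °C, 5% CO2. They were loaded with no-wash calcium dye for 1 h, then preincubated with compound in DMSO for 10 min. Stimulation used NPS at EC80 in PBS/0.1% BSA/0.05% Tween-20 with 500 µM Ro 20-1724. Kinetic fluorescence was read at 1 Hz: 6 s baseline, then 4 min. IC50 is the mean ± SD of two independent experiments, each in duplicate.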

O=C(NCc1ccc(F)cc1)N1CCN2C(=O)OC(c3ccccc3)(c3ccccc3)C2C1 (stereo unspecified)
remaining at 1 h [1]: 101%
remaining at 0.5 h [2]: 96%
remaining at 0.25 h [3]: 105%
remaining at 1 h [4]: 2%
remaining at 0.5 h [5]: 9%
remaining at 0.25 h [6]: 29%
IC50 [7]: 0.025 µM
IC50 [8]: 0.014 µM
IC50 [9]: 0.42 µM
IC50 [10]: 0.0053 µM
concentration at 0.25 h [11]: 6 µM
concentration at 2 h [12]: 2 µM
inhibition in vivo at 50 mg/kg [13]: 50%
IC50 [14]: 0.048 µM
IC50 [15]: 0.42 µM
IC50 [16]: 0.028 µM
